The text below walks through data of ChEMBL document CHEMBL1926638, “Anti-cancer activity of 5-O-alkyl 1,4-imino-1,4-dideoxyribitols” (Bioorg Med Chem, 2011).

Structures are written as SMILES. Active and inactive are the calls of the source. The rule behind the calls is not given here.

The test system of series [1] is Canavalia ensiformis. Put plainly: Inhibition of jack beans alpha-mannosidase.
The test system of series [2] is SK-BR-3. The experiment in a line: Cytotoxicity against human SKBR3 cells assessed as cell viability 1 to 400 uM after 72 hrs by MTS assay. The format is functional, cell-based. In a few lines: (§1)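 SKBR3 (HER2+ breast cancer) cells exposed to compound for 72 h; number of metabolically active cells read by MTS tetrazolium reduction. Values are means of duplicate wells.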
On the technique in general: Tetrazolium dyes change colour on reduction, which living cells bring about.

The test system of series [3] is SK-BR-3. The experiment in a line: Cytotoxicity against human SKBR3 cells after 72 hrs by MTS assay. Format: functional, cell-based. In a few lines: as §1
Series [4] has as its system PBMC. The experiment in a line: Induction of apoptosis in PBMC at 10 uM after 24 hrs by annexin-V and 7AAD double staining based flow cytometric analysis. The format is cell-based.
Series [5] relates to Jurkat. Put plainly: Induction of apoptosis in human Jurkat cells assessed as cell death at 10 uM after 24 hrs by annexin V-7AAD double staining based flow cytometric analysis. The format is functional. In a few lines: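 Jurkat T-ALL cells exposed to 10 µM for 24 h (time-course series). Apoptosis quantified by annexin V and 7-AAD staining with flow cytometry. Early apoptotic = annexin V+/7AAD−, late apoptotic = annexin V+/7AAD+. Viability monitored in parallel by trypan blue exclusion. Values given as percent cell death.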
(In general: A flow cytometer gives signals particle by particle.)

In series [6] the test system is Jurkat. Put plainly: Cytotoxicity against human Jurkat cells by trypan blue assay. Format: functional, cell-based. In a few lines: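 JURKAT cells exposed to compound; viability monitored by Trypan blue exclusion.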
In series [7] the test system is Jurkat. The experiment in a line: Induction of apoptosis in human Jurkat cells assessed as cell death at 100 uM after 24 hrs by annexin V-7AAD double staining based flow cytometric analysis. The format is functional. In outline: (§2)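 JURKAT cells treated with compound. Apoptosis quantified by annexin-V/7-AAD staining and flow cytometry: early apoptotic = annexin V+7AAD−, late = annexin V+7AAD+. At 10 µM, a time course of cell death was also run.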

Series [8] deals with Jurkat. The experiment in a line: Induction of apoptosis in human Jurkat cells assessed as cell death at 10 uM by annexin V-7AAD double staining based flow cytometric analysis. The format is functional. The following applies: TDE = time-dependent effect. In outline: as §2
Series [9] relates to Jurkat. The experiment in a line: Induction of apoptosis in human Jurkat cells assessed as early apoptotic cells at 10 uM after 24 hrs by annexin V based flow cytometric analysis. Format: functional. In a few lines:
as §2

Series [10] is described as follows: Induction of apoptosis in human CD34-positive and CD38-deficient hematopoietic progenitor cells assessed as early apoptotic cells at 10 uM after 24 hrs by annexin V based flow cytometric analysis.
The subject of series [11] is SK-BR-3. The experiment in a line: Cytotoxicity against human SKBR3 cells assessed as cell death at 6.25 uM after 72 hrs by MTS assay. Format: functional, cell-based.
Series [12] has as its system SK-BR-3. The experiment in a line: Cell cycle arrest in human SKBR3 cells assessed as accumulation in G0/G1 phase after 24 hrs by FITC-conjugated annexin-V propidium iodide based flow cytometric analysis. The format is functional. In a few lines: (§3)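 SKBR3 cells treated with compound, then cell-cycle distribution examined (G0/G1 and S fractions); at higher concentrations DNA fragmentation and hypodiploid nuclei scored. Described as preliminary assays.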

Series [13] in a line: Cytotoxicity against mouse BA/F3 cells expressing tyrosine kinase at <10 uM after 48 hrs by resazurin reduction assay. The format is cell-based. The following applies: baf3, 48 h. In a few lines:
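15 Ba/F3 models, each proliferating through engineered expression of a specific tyrosine kinase. Compound incubated 48 h at concentrations below 10 µM, read by resazurin reduction. 9-point IC50 curves in three independent experiments.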
A general note: Alamar Blue is a resazurin reagent that responds to reducing activity.

Series [14] is described as follows: Induction of apoptosis in human CD34-positive and CD38-deficient hematopoietic progenitor cells assessed as cell death at 10 uM after 24 hrs by annexin V-7AAD double staining based flow cytometric analysis.
In series [15] the test system is Jurkat. Put plainly: Induction of apoptosis in human Jurkat cells assessed as late apoptotic cells at 10 uM after 24 hrs by annexin V-7AAD double staining based flow cytometric analysis. The format is functional. In a few lines:
as §2

Series [16] relates to SK-BR-3. Put plainly: Induction of apoptosis in human SKBR3 cells assessed as DNA fragmentation after 24 hrs by annexin-V propidium iodide based flow cytometric analysis. Format: functional, cell-based. In outline:
as §3

Series [17] concerns SK-BR-3. Put plainly: Induction of apoptosis in human SKBR3 cells assessed as hypodiploid cell nuclei appearance after 24 hrs by annexin-V propidium iodide based flow cytometric analysis. Format: functional. In a few lines:
as §3

Series [18] has as its system SK-BR-3. Put plainly: Cell cycle arrest in human SKBR3 cells assessed as reduction in S phase after 24 hrs by FITC-conjugated annexin-V propidium iodide based flow cytometric analysis. Format: functional. In a few lines: as §3
For series [19], the system named is SK-BR-3. The experiment in a line: Cytotoxicity in human SKBR3 cells assessed as increase in intracellular vacuolization after 6 to 12 hrs. Format: functional, cell-based.
Series [20] in a line: Induction of apoptosis in human CD34-positive and CD38-deficient hematopoietic progenitor cells assessed as late apoptotic cells at 10 uM after 24 hrs by annexin V-7AAD double staining based flow cytometric analysis.

As to `O[C@H]1[C@@H](O)CN[C@@H]1COCc1ccccc1`, the Inhibition activity entry in series [1] was “inactive”. In addition, the outcome in series [2] was inactive.
Consider `CCCCCCCCCCOC[C@H]1NC[C@H](O)[C@@H]1O`, for which, in series [1], the Inhibition activity entry was “inactive”. Moreover, the outcome in series [3] and in [2] was Active.
For `CCCCCCCCCCCCCCCCCCOC[C@H]1NC[C@H](O)[C@@H]1O`, the Inhibition activity result in series [1] is “inactive”. The result in series [3] and in series [2] was Active.
On to `CCCCCCCCCCCCCCOC[C@H]1NC[C@H](O)[C@@H]1O`, for which the Inhibition activity entry in [1] is “inactive”.
As for `OC[C@H]1NC[C@H](O)[C@@H]1O` [IMINORIBITOL], the Activity entry in series [4] is “Non-toxic”. The outcome in [5], in series [6] and in series [2] was inactive.
Consider `CC/C=C\C/C=C\C/C=C\CCCCCCCCOC[C@H]1NC[C@H](O)[C@@H]1O`, for which, in [1], the Inhibition activity result was “inactive”. In addition, the outcome in [3] and in series [2] was Active.
Take `O[C@H]1[C@@H](O)CN[C@@H]1COCc1ccc(-c2ccccc2)cc1`: in [1], the Inhibition activity result is “Active”. The result in series [7] and in [2] was Active.
As to `CCCCCCCC/C=C\CCCCCCCCOC[C@H]1NC[C@H](O)[C@@H]1O`, the Activity result in [8] is “tde”; in [9], 40%; in [10], 20%; in series [5] it was 100%; in [13], “Non-toxic”; in [14], 60%. Also, the Activity is reported as 60% in series [15] and 40% in [20]. Besides, the IC50 in [3] (SK-BR-3, 72 h) stood at 2 µM; in [6], 8 µM. Also, the outcome in [11], in series [12], in series [16], in series [17], in series [18] and in series [19] was Active.
With `CCCCC/C=C\C/C=C\CCCCCCCCOC[C@H]1NC[C@H](O)[C@@H]1O`, the Inhibition activity entry in [1] is “inactive”. Moreover, the result in [3] and in series [2] was Active.
Regarding `CCCCCC/C=C\CCCCCCCCOC[C@H]1NC[C@H](O)[C@@H]1O`, the Inhibition activity result in [1] is “inactive”. Besides, the result in series [3] and in series [2] was Active.
`C=CCCCOC[C@H]1NC[C@H](O)[C@@H]1O`: the Inhibition activity entry in series [1] is “inactive”.
Turning to `CCCCCCCOC[C@H]1NC[C@H](O)[C@@H]1O`, the Inhibition activity result in [1] is “inactive”. The outcome in series [2] was inactive.
As for `CCCCCOC[C@H]1NC[C@H](O)[C@@H]1O`, the Inhibition activity result in series [1] was “inactive”.

In general, IC50 refers to the concentration at which inhibition is half-maximal. A high value points to weaker potency in that assay.
